Screening results as filed in PubChem BioAssay.
A selection: hits, their analogues and other compounds. The true share with any hit is near 10%.
L major viab – inhibitors of Leishmania major promastigote growth. Leishmania major promastigotes, resazurin fluorescence viability. inhibition, % at 10 µM. 9% of 200,000 active. AID 1063; in the data active means inhibition above about 50%;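 further: promastigotes grown with compound for 44 hours at 28 °C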
WT yeast gro inh – growth inhibition of WT yeast, mitochondrial fusion screen; mitochondrial fusion phenotypic screen, WT strain; inhibition, % at 10 µM; 2.1% of 190,000 active; AID 1362; in the data active means inhibition above about 58%; tested in S. cerevisiae
PMI act satM6P – PMI (human) activation, high substrate | P34949 | coupled PMI enzyme assay, resazurin fluorescence, 20 min; active compounds read high; 1 = untreated enzyme, 0 = substrate-free blank | activation factor at 20 µM | 0.34% of 190,000 active;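 active means activation factor of 2 or more at 20 µM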
Target sequence (P34949 whole entry, looked up): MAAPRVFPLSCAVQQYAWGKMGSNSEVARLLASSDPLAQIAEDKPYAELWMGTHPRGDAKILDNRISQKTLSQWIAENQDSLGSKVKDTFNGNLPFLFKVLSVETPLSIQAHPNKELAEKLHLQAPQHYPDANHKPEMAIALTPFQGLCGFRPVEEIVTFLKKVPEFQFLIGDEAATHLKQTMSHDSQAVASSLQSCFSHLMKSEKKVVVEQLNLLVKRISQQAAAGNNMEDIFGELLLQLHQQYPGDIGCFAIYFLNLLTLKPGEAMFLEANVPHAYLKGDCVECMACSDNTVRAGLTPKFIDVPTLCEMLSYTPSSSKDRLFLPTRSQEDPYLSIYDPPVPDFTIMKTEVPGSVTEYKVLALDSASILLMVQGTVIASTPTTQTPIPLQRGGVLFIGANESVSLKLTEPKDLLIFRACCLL
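Test system: human phosphomannose isomerase with PGI, G6PDH, diaphorase coupling enzymes; Amount: PMI at 15 ng/mL final; Reagent: Mannose-6-phosphate 1.0 mM (near-saturating) plus 0.22 mM NADP+; Timing: 20 min, room temperature; Technique: resorufin fluorescence at Ex 544/Em 590 nm; Dosing: 20 µM single dose.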
PMI activator – activators of human phosphomannose isomerase. purified human PMI, coupled resazurin fluorescence, 20 min; active compounds read high; 1 = vehicle control, 0 substrate-free wells. activation factor at 20 µM. P34949. 0.005% of 190,000 active. AID 1214;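 active means activation factor of 2 or more at 20 µM, relative to plate controls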
Diaph act CS – diaphorase activation or chemical reduction counter-screen; Diaphorase/resazurin coupled assay, resorufin fluorescence, 16 min; active compounds read high; 1 = vehicle wells, 0 = NADH-free wells; activation factor at 20 µM; 0.005% of 190,000 active;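 active means diaphorase activity raised at least twofold by the compound at 20 µM; inactive means activation factor below 2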
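test system = bacterial diaphorase enzyme (C. kluyveri) | quantity = enzyme 0.07 U/mL final | reagent = NADH substrate 0.114 mM plus resazurin dye 0.1 mM, final | incubation = 16 min enzyme reaction, ambient temperature | buffer or medium = HEPES pH 7.4 buffer with MgCl2 and Tween 20 | signal = fluorescence of resorufin, 544 nm excitation, 590 nm emission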
Of the large screens only hits and unclear results are named; the others gave an inactive call.

O=C(c1ccco1)N1CCN(CC2CC3C=CC2C3)CC1 (centres undefined)	L major viab 93
CSCCC(NS(=O)(=O)c1ccc(Cl)cc1)C(=O)OCc1c(Cl)cccc1Cl (centres undefined)	L major viab 99
CCc1ccccc1N(C(=O)CCC(=O)Nc1cc(C)on1)C(C(=O)NC1CCCC1)c1ccco1 (centres undefined)	none (no result: L major viab, WT yeast gro inh)
COc1ccc2[nH]c3ccccc3c2c1	none
Cc1ccc(S(=O)(=O)N2CCOCC2)cc1C(=O)Nc1nc2ccccc2[nH]1	none
O=C(Nc1ccnc(-c2cccnc2)n1)c1cccs1	none
CCc1ccccc1N1C[C@@]23C=C[C@@H](O2)C(C(=O)OCC(C)C)[C@H]3C1=O (some centres undefined)	WT yeast gro inh 59.5
CN1c2ccccc2C(C)(C)C12C=Cc1cc(O)ccc1O2 (centres undefined)	L major viab 99
CCn1c2ccccc2c(=O)c2ccccc21	none
CN(/N=C/c1cccnc1)c1cnn(-c2ccc(F)c(Cl)c2)c(=O)c1Cl	L major viab 68
Fc1ccc(Br)cc1C1C=C(c2ccc(Br)cc2)Nc2ncnn21 (centres undefined)	none
COc1ccc(C=O)cc1CSc1nnc(COc2cccc3cccnc23)o1	WT yeast gro inh 67
O=c1oc2ccc3ccccc3c2cc1-c1nnc(-c2ccccc2)o1	none
CCOC(=O)N1CCC(N(CCN(C)C)C(=S)Nc2ccc(Oc3ccccc3)cc2)CC1	none
COc1ccccc1Cn1c(SCC(N)=O)nc2c(oc3ccccc32)c1=O	none
Cc1ccccc1OCC(=O)N1CCCc2ccccc21	L major viab 53
CCOc1ccc(N2CC(C(=O)NC(C)C)CC2=O)cc1 (centres undefined)	WT yeast gro inh 60
CCOc1ccc(S(=O)(=O)N2CCN(c3ccccc3OC)CC2)c2cccnc12	none
O=C(Cn1cc2c(n1)CCCCC2)NC1CCN(Cc2ccccc2)CC1	L major viab 82.6
O=C(O)c1cccc2c1C(=O)c1ccccc1C2=O	PMI act satM6P 2.5
FC(F)Sc1ccc(N=C2NN=C(c3ccc4c(c3)OCCO4)CS2)cc1	L major viab 55.1
Cc1cc(C)cc(C(=O)Nc2ccc(N3CCN(S(C)(=O)=O)CC3)cc2)c1	none
CC1CC(C)CN(CCCn2c(=S)[nH]c3ccccc3c2=O)C1 (centres undefined)	L major viab 89
Cc1cc(C)c2cc(CN(Cc3cccnc3)C(=O)c3ccc(F)cc3)c(Cl)nc2c1	L major viab 98
Cc1nn(CCc2nn[nH]n2)c2nc(-c3ccc(C4CCCCC4)cc3)cc(C(F)(F)F)c12	WT yeast gro inh 98.2
COc1ccc(/C=N/NC(=O)c2ccc3ccccc3c2)cc1OS(=O)(=O)c1ccc(NC(C)=O)cc1	none
COc1n[nH]c(C(=O)Nc2nc3ccccc3s2)c1[N+](=O)[O-]	L major viab 70
COC(CN(C(=O)CCl)C(C(=O)NC1CCCCC1)c1ccc(C)cc1)OC (centres undefined)	L major viab 72
COc1ccc(C[C@H]2CN3C(=NC[C@@H]3Cc3ccccc3)N2CCNC(=O)c2ccc(C)c(Br)c2)cc1	L major viab 95
c1ccc(-c2ccc(-c3cnc4n3CCCCC4)cc2)cc1	L major viab 99
CC1C(c2ccccc2)N(C)C(c2ccccc2)C(C)C1(O)C#Cc1ccccc1 (centres undefined)	L major viab 68.9, WT yeast gro inh 75.2
COc1ccc(NC(=O)C2CCN(S(=O)(=O)c3c(C)noc3C)CC2)cc1Cl	none
OCC1(Cc2ccccc2)CCN(Cc2cccc(F)c2F)CC1	none
Cc1cccc(NC(=S)N(CCN(C)C)C(C)c2ccccn2)c1 (centres undefined)	none
N=c1c2c(-c3ccccc3)c(-c3ccccc3)n(Cc3ccco3)c2ncn1CCO	L major viab 100
CN(C)CCCNC(=O)/C(=C\c1ccc(-c2cccc([N+](=O)[O-])c2)o1)NC(=O)c1ccccc1	none
CN1CCN(CCCNC(=O)c2ccc(/C=C3\Sc4ccccc4N(Cc4ccccc4F)C3=O)cc2)CC1	L major viab 99.8
CC[n+]1c(C=C2C=C(C)OC(C)=C2)sc2ccccc21	L major viab 100, WT yeast gro inh 69
O=[N+]([O-])c1nn(-c2ccc3c(c2)OCCO3)n(O)c1=Nc1ccc(Cl)cc1	L major viab 77
COc1ccc(C(=O)Nc2ccc(NC(=O)c3cccs3)cc2)cc1Cl	none
CCOC(=O)c1ccc(CNCc2ccccc2)cc1	L major viab 99.7
CC(C(=O)Nc1ccc(S(=O)(=O)N2CCCCC2)cc1)N1CCN(c2ccccn2)CC1 (centres undefined)	none
COc1ccc(N2C(=O)CSC23C(=O)N2c4c(cccc43)C(C)=CC2(C)C)cc1 (centres undefined)	L major viab 100
O=C(CN(Cc1ccccc1)C(=O)c1csnn1)NCc1ccccc1	none
CC(=O)c1ccc(NC(=O)N2CCN(c3cccc(Cl)c3)CC2)cc1	L major viab 58.8
CCc1ccc(N(CC(=O)NCc2ccc(F)cc2)C(=O)c2csnn2)cc1	none
COc1cccc(C2Nc3c(F)cc(Br)cc3C3C=CCC32)c1OC (centres undefined)	WT yeast gro inh 66.1
O=C1c2ccccc2C(=O)N1CCCCSc1nc2ccccc2c(=O)n1CCCN1CCOCC1	none
Cc1ccn2c(C(=O)c3ccc(Cl)cc3)cnc2c1	none
COc1ccccc1C(=O)NCC(=O)NNc1ncnc(N)c1[N+](=O)[O-]	none
CCCCOC(=O)c1nc[nH]c1C(=O)OCCCC	none
Cc1ccc(C(=O)N/C(=C/c2ccc(-c3ccc(Br)cc3)o2)C(=O)NC2CCS(=O)(=O)C2)cc1 (centres undefined)	L major viab 69
Cc1ccc(Cn2nnnc2CN2CCC(O)(c3cccnc3)CC2)cc1	L major viab 53
C=CCOc1c(Br)cc(/C=N/n2c(CC)n[nH]c2=S)cc1Br	none
COc1cccc(NC(=S)N2CCCN(Cc3ccc(F)cc3)C2)c1	L major viab 87.3
O=C(COC(=O)c1c2c(nc3ccccc13)CCCCC2)c1ccc(Cl)s1	L major viab 61.6
Cc1cccc2cc(CN(Cc3cccnc3)C(=O)c3ccccc3F)c(Cl)nc12	L major viab 97
CCOc1cc(C(c2c(C)[nH][nH]c2=O)c2c(C)[nH][nH]c2=O)ccc1OCc1ccc([N+](=O)[O-])cc1	L major viab 100
O=c1c2c(nc3c(-c4ccc(Cl)cc4)c[nH]n13)CCCC2	L major viab 100
O=C1C2C3C=CC(C4CC34)C2C(=O)N1Cc1ccccc1 (centres undefined)	none
CC(C)CCNC(=O)CN(C(=O)Cn1nnc(-c2ccccc2F)n1)c1cccc2c1CCCC2	none
Cc1cc(Br)c(OCc2ccc(C(=O)N/N=C3\CC4CC=CC34)cc2)c(Br)c1 (centres undefined)	WT yeast gro inh 76
Cc1cnn(-c2cc(N/N=C/c3ccccc3Cl)ncn2)c1	none
CC(C)CCNC(=O)C(c1ccco1)N(Cc1ccccc1)C(=O)c1snc(C(N)=O)c1N (centres undefined)	none
Cc1ccc(C(=O)COC(=O)c2cccc(NC(=O)c3ccc([N+](=O)[O-])cc3[N+](=O)[O-])c2)cc1	L major viab 92
O=C(Cc1c(C(=O)O)[nH]c2ccccc12)NC1CCN(Cc2ccccc2)CC1	none (no result: L major viab, PMI act satM6P, PMI activator, Diaph act CS)
COc1ccc(Oc2nc(OC)cc(OC)n2)cc1	none
COc1ccc(CN(C)C(C)C(=O)Nc2ccc(S(=O)(=O)N3CCCC3)cc2)c(OC)c1OC (centres undefined)	none
O=C(c1ccccc1)c1c[nH]c(C(=O)NNc2ccccc2)c1	L major viab 89, PMI act satM6P 2.3
O=S(=O)(c1ccc(Br)s1)N1CCN(Cc2ccc3c(c2)OCO3)CC1	WT yeast gro inh 61
CCOc1cc(N2CCOCC2)c(OCC)cc1NC(=O)CN1C(=O)C2C3C=CC(C3)C2C1=O (centres undefined)	none
Cc1ccc(S(=O)(=O)N2CCCOC2CNC(=O)C(=O)NCc2ccco2)cc1 (centres undefined)	none
